Assay results: ChEMBL document CHEMBL5375998, “New Genetically Engineered Derivatives of Antibacterial Darobactins Underpin Their Potential for Antibiotic Development” (J Med Chem, 2023)
Converted amounts (≈) assume the structure as drawn.

What was measured:
[1] = Binding affinity to Escherichia coli N-terminal 6 his tagged BamA barrel domain (421 to 810 residues) assessed as dissociation constant measured after 15 mins by microscale thermophoresis analysis
Outline: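 Microscale thermophoresis with E. coli BamA at 50 nM in 50 mM HEPES pH 7.6, 5 mM MgCl2, 0.05% Tween. Ligand stock was in water and diluted in HEPES buffer. It was tested from the highest soluble concentration, mostly 2 mM, in 1:1 serial dilution over 16 samples. A labeling/fluorescence pretest was run for each sample.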

Acinetobacter baumannii [2] = experiment: Antibacterial activity against Acinetobacter baumannii DSM-30007 assessed as reduction in bacterial growth measured after 24 hrs; format: functional
Pseudomonas aeruginosa [3] = experiment: Antibacterial activity against Pseudomonas aeruginosa PA14 DSM 19882 assessed as reduction in bacterial growth measured after 24 hrs; conditions: PA14 DSM 19882, 24 h
Pseudomonas aeruginosa [4] = experiment: Antibacterial activity against multidrug resistant Pseudomonas aeruginosa 84389 clinical isolate assessed as reduction in bacterial growth measured after 24 hrs; format: functional
Acinetobacter baumannii [5] = experiment: Antibacterial activity against Acinetobacter baumannii NCTC 13301 assessed as reduction in bacterial growth measured after 24 hrs; format: functional
Pseudomonas aeruginosa [6] = experiment: Antibacterial activity against multidrug resistant Pseudomonas aeruginosa 83979 clinical isolate assessed as reduction in bacterial growth measured after 24 hrs; format: functional
Acinetobacter baumannii [7] = experiment: Antibacterial activity against Acinetobacter baumannii ATCC 17978 assessed as reduction in bacterial growth measured after 24 hrs; format: functional

| Compound | Kd [1] [µM] | MIC (Acinetobacter baumannii [2]) [µg/mL] | MIC (Pseudomonas aeruginosa [3]) [µg/mL] | MIC (Pseudomonas aeruginosa [4]) [µg/mL] | MIC (Acinetobacter baumannii [5]) [µg/mL] | MIC (Pseudomonas aeruginosa [6]) [µg/mL] | MIC (Acinetobacter baumannii [7]) [µg/mL] |
| --- | --- | --- | --- | --- | --- | --- | --- |
| C[C@@H](O)[C@@H]1NC(=O)[C@H]2NC(=O)[C@H](CC(N)=O)NC(=O)[C@@H](N)Cc3c[nH]c4c(cccc34)O[C@@H]2c2c[nH]c3cc(ccc23)[C@H](CCCN)[C@@H](C(=O)N[C@@H](CCC(N)=O)C(=O)N[C@@H](Cc2c[nH]c3ccccc23)C(=O)O)NC1=O | 2.2 | – | – | – | – | – | – |
| N=C(N)NCCC[C@H](NC(=O)[C@H]1NC(=O)[C@H](CO)NC(=O)[C@H]2NC(=O)[C@H](CCC(N)=O)NC(=O)[C@@H](N)Cc3c[nH]c4c(cccc34)O[C@@H]2c2c[nH]c3cc(ccc23)[C@@H]1CCCN)C(=O)N[C@@H](Cc1c[nH]c2ccccc12)C(=O)O | – | 2 (≈ 1.84 µM) | 16 (≈ 14.7 µM) | 16 (≈ 14.7 µM) | 8 (≈ 7.35 µM) | 8 (≈ 7.35 µM) | 16 (≈ 14.7 µM) |
| C[C@@H](O)[C@@H]1NC(=O)[C@H]2NC(=O)[C@H](CC(=O)O)NC(=O)[C@@H](N)Cc3c[nH]c4c(cccc34)O[C@@H]2c2c[nH]c3cc(ccc23)[C@H](CCCN)[C@@H](C(=O)N[C@@H](CCCNC(=N)N)C(=O)N[C@@H](Cc2c[nH]c3ccccc23)C(=O)O)NC1=O | 22.6 | – | – | – | – | – | – |
